Test results reported in ChEMBL document CHEMBL3425494, “Design, synthesis, and antitumor evaluation of novel histone deacetylase inhibitors equipped with a phenylsulfonylfuroxan module as a nitric oxide donor” (J Med Chem, 2015).
Active and inactive are the calls of the source. No cut-off for these calls is given here.

Legend:
[1] = molecular target: Histone deacetylase 1 (Homo sapiens) (UniProt Q13547); conditions: MV4-11, 12.5 to 200 nM
HEL [2] = experiment: Induction of apoptosis in human HEL cells after 24 hrs by 7-AAD-annexin-V/propidium iodide staining-based flow cytometric analysis; type: functional, cell-based
Summary of the method: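 HEL cells (1 × 10⁵/well) grown 24 h, then treated 24 h at 0.5, 1 or 2 µM in fresh medium; 0.1% DMSO control. Cells collected, washed with cold PBS, stained in binding buffer with 7-AAD and propidium iodide (PE-Annexin V kit) 15 min at 25 °C in the dark; apoptotic fraction by flow cytometry.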

[3] = molecular target: Histone deacetylase 2 (Homo sapiens) (UniProt Q92769); conditions: HEL, 10 uM
Chain of Histone deacetylase 2 (Homo sapiens) (Q92769 whole entry): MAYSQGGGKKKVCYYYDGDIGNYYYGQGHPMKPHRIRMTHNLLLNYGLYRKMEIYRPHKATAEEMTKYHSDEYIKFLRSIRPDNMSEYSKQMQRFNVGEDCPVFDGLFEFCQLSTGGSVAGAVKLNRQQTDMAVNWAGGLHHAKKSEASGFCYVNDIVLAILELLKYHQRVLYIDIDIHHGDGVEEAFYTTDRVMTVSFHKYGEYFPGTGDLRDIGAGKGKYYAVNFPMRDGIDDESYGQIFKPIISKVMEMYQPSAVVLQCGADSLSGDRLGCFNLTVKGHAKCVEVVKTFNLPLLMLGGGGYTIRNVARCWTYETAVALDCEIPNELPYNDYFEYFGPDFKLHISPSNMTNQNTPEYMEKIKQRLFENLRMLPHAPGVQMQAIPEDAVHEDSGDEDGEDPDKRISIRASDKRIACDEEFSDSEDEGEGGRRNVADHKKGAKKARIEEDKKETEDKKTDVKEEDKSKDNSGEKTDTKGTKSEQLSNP

HUVEC = experiment: Cytotoxicity against HUVEC assessed as growth inhibition after 48 hrs by MTT assay; type: cell-based; conditions: Homo sapiens
HEL [4] = experiment: Antitumor activity against human HEL cells xenografted in BALB/c-nu mouse assessed as decrease in tumor volume at 120 mg/kg/day, po administered for 21 days measured every 3 days during compound dosing relative to control; type: functional
HEL [5] = experiment: Cell cycle arrest in human HEL cells assessed as accumulation at G2 phase at 0.5 uM after 48 hrs by propidium iodide staining-based flow cytometric analysis (reference value: 5.28%); type: functional
[6] = Cytotoxicity against human U937 cells assessed as growth inhibition after 48 hrs by MTT assay; type: functional, cell-based; conditions: U-937, 48 h
HEL [7] = experiment: Cytotoxicity against hemoglobin treated human HEL cells assessed as growth inhibition at 2 uM treated for 24 hrs post hemoglobin challenge measured after 48 hrs by MTT assay; type: functional, cell-based
Summary of the method: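 HEL cells in RPMI 1640/10% FBS, 37 °C, 5% CO₂, plated ≥4 h before treatment; pretreated 1 h with hemoglobin (0, 2.5, 5, 10 or 20 µM), then 2 µM compound for 24 h, incubated a further 48 h. MTT 0.5%, 4 h, formazan dissolved in DMSO, absorbance 490 and 630 nm; percent growth inhibition versus control; three independent experiments, mean ± SD.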

[8] = Cytotoxicity against human MDA cells assessed as growth inhibition after 48 hrs by MTT assay; type: functional, cell-based
HeLa = experiment: Cytotoxicity against human HeLa cells assessed as growth inhibition after 48 hrs by MTT assay; type: functional, cell-based
HEL [9] = experiment: Antitumor activity against human HEL cells xenografted in BALB/c-nu mouse assessed as decrease in tumor volume at 100 mg/kg/day, po administered for 21 days measured every 3 days during compound dosing relative to control; type: functional
Summary of the method: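 Male athymic nude mice (6–8 weeks) inoculated s.c. in right flank with HEL cells cultured in RPMI 1640/10% FBS; treatment began when tumors were about 100 mm³ (~10 days), 6 mice per group. Oral gavage daily for 21 days; vehicle control PBS containing DMSO. Caliper measurement every 3 days, V = ab²/2; T/C = mean RTV treated / mean RTV control, RTV = Vt/V0.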

Mus musculus = experiment: Toxicity in BALB/c-nu mouse xenografted with human HEL cells assessed as effect on liver at 120 mg/kg/day, po administered for 21 days; type: organism-based; set-up: route oral; conditions: in vivo, 504 h
Summary of the method: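 Nude mice bearing HEL xenografts dosed orally 120 mg/kg/day for 21 days, 6 per group, controls on PBS/DMSO vehicle. After treatment, mice sacrificed and dissected to examine internal organs.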

HEL [10] = experiment: animal or person; type: functional, Homo sapiens; conditions: Mus musculus, po, read-out: TGI
[11] = molecular target: T1, Protein deacetylase HDAC6 (Homo sapiens, UniProt Q9UBN7); experiment: Inhibition of full length human recombinant HDAC6 expressed in baculovirus infected insect S9 cells using Ac-Leu-GlyLys(Ac)-AMC as substrate after 30 mins by fluorescence assay
T1 sequence (Q9UBN7 whole entry): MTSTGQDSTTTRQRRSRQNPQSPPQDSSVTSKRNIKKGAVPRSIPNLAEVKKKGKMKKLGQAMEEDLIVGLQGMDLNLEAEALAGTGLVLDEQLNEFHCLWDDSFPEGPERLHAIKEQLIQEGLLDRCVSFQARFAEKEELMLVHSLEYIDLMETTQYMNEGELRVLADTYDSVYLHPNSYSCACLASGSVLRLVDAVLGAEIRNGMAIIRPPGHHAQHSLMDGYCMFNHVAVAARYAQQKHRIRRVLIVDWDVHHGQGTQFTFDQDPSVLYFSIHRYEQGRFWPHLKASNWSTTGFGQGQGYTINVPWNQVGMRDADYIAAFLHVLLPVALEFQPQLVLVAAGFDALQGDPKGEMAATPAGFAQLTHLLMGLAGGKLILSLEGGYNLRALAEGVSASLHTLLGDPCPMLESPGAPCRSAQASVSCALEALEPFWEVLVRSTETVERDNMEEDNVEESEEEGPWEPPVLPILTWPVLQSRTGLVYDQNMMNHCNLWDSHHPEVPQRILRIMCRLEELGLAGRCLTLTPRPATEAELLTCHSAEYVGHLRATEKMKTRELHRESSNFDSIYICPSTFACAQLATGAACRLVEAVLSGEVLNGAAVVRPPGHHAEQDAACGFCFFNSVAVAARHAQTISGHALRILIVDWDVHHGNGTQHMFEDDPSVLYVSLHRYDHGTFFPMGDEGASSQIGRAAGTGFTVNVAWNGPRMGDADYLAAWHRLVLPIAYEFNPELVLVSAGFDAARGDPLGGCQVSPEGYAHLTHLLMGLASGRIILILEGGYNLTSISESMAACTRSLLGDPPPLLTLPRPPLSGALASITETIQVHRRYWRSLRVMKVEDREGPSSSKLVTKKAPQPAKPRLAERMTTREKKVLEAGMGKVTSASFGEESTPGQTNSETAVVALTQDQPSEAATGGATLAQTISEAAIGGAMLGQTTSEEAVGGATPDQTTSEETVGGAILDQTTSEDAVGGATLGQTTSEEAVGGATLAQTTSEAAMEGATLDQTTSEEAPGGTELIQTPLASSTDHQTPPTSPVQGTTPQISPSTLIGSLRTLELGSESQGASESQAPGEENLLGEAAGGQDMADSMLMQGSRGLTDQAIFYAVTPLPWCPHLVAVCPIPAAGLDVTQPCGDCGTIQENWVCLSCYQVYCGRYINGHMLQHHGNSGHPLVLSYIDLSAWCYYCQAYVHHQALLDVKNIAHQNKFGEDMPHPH

HEL [12] = experiment: Antitumor activity against human HEL cells xenografted in po dosed BALB/c-nu mouse administered for 21 days measured every 3 days during compound dosing; type: functional, organism-based
Summary of the method: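 Subcutaneous HEL xenograft in right flank of male athymic nude mice, 6 per group, dosing started at ~100 mm³. Oral administration at 100 or 120 mg/kg/day for 21 consecutive days; controls given PBS containing DMSO. Tumors measured by caliper every 3 days (V = ab²/2); tumors weighed after sacrifice; mean ± SD.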

[13] = molecular target: Histone deacetylase 2 (Homo sapiens) (UniProt Q92769); conditions: HEL, 1 to 10 uM

Chain of Histone deacetylase 1 (Homo sapiens) (Q13547 whole entry): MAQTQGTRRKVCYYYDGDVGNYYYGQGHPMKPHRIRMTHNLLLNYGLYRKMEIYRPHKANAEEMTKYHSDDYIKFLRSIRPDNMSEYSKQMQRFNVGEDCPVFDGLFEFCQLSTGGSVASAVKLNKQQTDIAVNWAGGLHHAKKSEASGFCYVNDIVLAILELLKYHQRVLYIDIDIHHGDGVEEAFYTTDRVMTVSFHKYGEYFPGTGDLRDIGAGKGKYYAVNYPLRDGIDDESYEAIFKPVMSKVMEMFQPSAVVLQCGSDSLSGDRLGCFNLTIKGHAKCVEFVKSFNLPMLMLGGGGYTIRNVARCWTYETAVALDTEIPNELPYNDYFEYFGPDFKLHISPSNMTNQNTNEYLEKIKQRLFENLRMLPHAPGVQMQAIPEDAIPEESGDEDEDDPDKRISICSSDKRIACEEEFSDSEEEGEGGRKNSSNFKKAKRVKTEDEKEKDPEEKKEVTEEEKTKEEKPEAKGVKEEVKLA

inhibition [1]: Active
inhibition [3]: inactive
IC50 [11]: 7.4 nM
inhibition [13]: Active
Structure (SMILES): O=C(CCCCCOc1no[n+]([O-])c1S(=O)(=O)c1ccccc1)NO
Activity (HEL [2]): Dose-dependent effect
IC50 (HUVEC): 27100 nM
T/C (HEL [4]): 39%
Activity (HEL [5]): 0.45%
IC50 [6]: 3100 nM
growth inhibition (GI) (HEL [7]): inactive
IC50 [8]: 2250 nM
IC50 (HeLa): 1550 nM
T/C (HEL [9]): 56%
Activity (Mus musculus): Non-toxic
inhibition in vivo at 120 mg/kg/day (HEL [10]): 48%
Activity (HEL [12]): Dose-dependent effect
